# Residue numbers refer to the chain shown, from its start. “Also recorded” adds a separate entry of the source.
# Key:
# [1] = biological target: Human MDR1 efflux transporter (MDCK-MDR1 cells) (Homo sapiens, UniProt P08183); test: MDCK-MDR1 bidirectional permeability / efflux; type: in vitro ADME; conditions: average of inward and outward permeability
# In short: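 MDCK-MDR1 cells were seeded at 0.28×10^6 cells/mL on the apical side of transwell inserts and grown 7 days, with two media changes. Monolayers were rinsed in HBSS/1% HEPES pH 7.4. 1 μM test compound was added to the donor side (A>B and B>A); receivers held buffer with 1% BSA. Plates were shaken 2 h at 37°C. Donor was sampled at 0 and 120 min, receiver at 2 h, and quenched with acetonitrile plus internal standard for LC-MS/MS. Post-assay TEER had to exceed 430 ohm∗cm2. Papp = (dQ/dt)(1/C0)(1/A); ER = Papp B>A / Papp A>B.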
# WT-Parkin = biological target: T1, WT-Parkin (Homo sapiens, UniProt O60260); test: Parkin autoubiquitination by Western blot; type: biochemical; conditions: 5 min reaction at 37°C
# T1 sequence (O60260 1-465): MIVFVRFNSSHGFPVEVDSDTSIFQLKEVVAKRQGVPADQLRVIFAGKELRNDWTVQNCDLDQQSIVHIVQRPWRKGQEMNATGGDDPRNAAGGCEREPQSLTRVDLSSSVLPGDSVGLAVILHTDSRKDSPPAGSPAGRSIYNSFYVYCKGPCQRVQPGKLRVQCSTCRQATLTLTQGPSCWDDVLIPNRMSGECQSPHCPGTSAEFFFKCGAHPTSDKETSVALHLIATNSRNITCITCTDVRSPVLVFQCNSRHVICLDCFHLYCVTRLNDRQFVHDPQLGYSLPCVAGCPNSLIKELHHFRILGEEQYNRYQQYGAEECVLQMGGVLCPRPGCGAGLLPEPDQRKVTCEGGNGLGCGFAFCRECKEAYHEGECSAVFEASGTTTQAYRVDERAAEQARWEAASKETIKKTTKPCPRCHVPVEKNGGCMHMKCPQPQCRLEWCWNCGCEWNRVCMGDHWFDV
# In short: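 Untagged WT-Parkin was pre-incubated 30 min at 37°C with E1, E2 and test compound; the 2X mix held 40 nM E1, 800 nM E2 and 100 nM Parkin. Then 2X substrate mix was added (760 nM fluorescein-Ub, 50 μM ubiquitin, 10 μM pUb, 2 mM ATP) in HEPES pH 7.4 buffer with 1% DMSO, in 40 μL. Stopped after 5 min with SDS sample buffer; polyubiquitin smears were read by Western blot.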
# [2] = biological target: T2, WT-Parkin (substrate His-Miro1 186-591) (Homo sapiens, UniProt O60260); test: Miro1 ubiquitination assay by Western blot; type: biochemical; conditions: His-Miro1 (186-591) substrate
# T2 sequence (O60260 1-465): T1 sequence (O60260 1-465)
# In short: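 Run as the TR-FRET reaction with untagged WT-Parkin. Test compound was pre-incubated 30 min with E1, E2, Parkin and His-Miro1 186-591 (250 nM final); the 2X mix held 40 nM E1, 800 nM E2 and 100 nM Parkin. After 20 min the reaction was stopped in SDS sample buffer, then run on 4–12% bis-tris SDS-PAGE, PVDF transfer and IR-dye secondary imaging.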
# [3] = biological target: T3, N-terminally tagged WT-Parkin (Homo sapiens, UniProt O60260); test: In vitro ubiquitin vinyl sulfone; type: biochemical; conditions: 3 μM pUb, 2 h
# T3 sequence (O60260 1-465): T1 sequence (O60260 1-465)
# In short: (§1)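 Tagged Parkin (WT or W403A), 2 μM, incubated with 10 μM Ub-VS and 3 μM pUb. Test compound at 0, 0.09, 0.27, 0.8, 2.5, 7.4, 22.2, 66.7 and 200 μM. Buffer: 50 mM HEPES, 150 mM NaCl, 1 mM TCEP, pH 8.0. Final DMSO 2% (v/v).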
# [4] = biological target: T4, N-terminally tagged W403A-Parkin (Homo sapiens, UniProt O60260, W403A); test: In vitro ubiquitin vinyl sulfone; type: biochemical; conditions: 3 μM pUb, 1 h
# T4 sequence (O60260 1-465 W403A): T1 sequence (O60260 1-465) with W403A
# In short: as §1
# [5] = biological target: T5, N-terminally tagged C431S-Parkin (Homo sapiens, UniProt O60260, C431S); test: In vitro ubiquitin vinyl sulfone; type: biochemical; conditions: 200 μM compound, range of pUb concentrations
# T5 sequence (O60260 1-465 C431S): T1 sequence (O60260 1-465) with C431S
# pParkin = biological target: T6, pParkin (Homo sapiens, UniProt O60260); test: TR-FRET autoubiquitination assay with phospho-Parkin without pUb; type: biochemical; conditions: TR-FRET ratio, no pUb
# T6 sequence (O60260 1-465): T1 sequence (O60260 1-465)
# [6] = tested on: GFP-Parkin expressing HeLa cells; test: Parkin translocation assay; type: cell-based
# In short: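 HeLa cells stably expressing GFP-Parkin (lentiviral, blasticidin-selected, FACS-sorted for matched GFP) were seeded at 1.6×10^4 cells/well and recovered 24 h. Nuclei were Hoechst-stained 30 min. Cells were pre-treated 1 h with test compound, then given 20 μM CCCP. Live imaging every 10 min for 3 h at 20x, 37°C, 5% CO2, with 9 fields in each of 4 replicate wells.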
# [7] = tested on: SH-SY5Y cells expressing the MitoQC construct; test: MitoQC mitophagy assay; type: cell-based; conditions: 1 h pre-incubation, Antimycin + Oligomycin
# In short: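 SH-SY5Y cells carrying MitoQC were seeded at 1.6×10^4 cells/well on attachment factor and recovered 72 h. Cells were pre-treated 1 h with test compound, then given 5 μM Antimycin + 10 μM Oligomycin or DMSO for 8 h unless stated otherwise. Fixed in 2% PFA on ice 30 min, DAPI-stained, and imaged at 64x (25 fields, 4 replicate wells). mCherry puncta (mitolysosomes) were counted.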
# Human MDR1 efflux transporter (MDCK-MDR1 cells), sequence (P08183 whole entry): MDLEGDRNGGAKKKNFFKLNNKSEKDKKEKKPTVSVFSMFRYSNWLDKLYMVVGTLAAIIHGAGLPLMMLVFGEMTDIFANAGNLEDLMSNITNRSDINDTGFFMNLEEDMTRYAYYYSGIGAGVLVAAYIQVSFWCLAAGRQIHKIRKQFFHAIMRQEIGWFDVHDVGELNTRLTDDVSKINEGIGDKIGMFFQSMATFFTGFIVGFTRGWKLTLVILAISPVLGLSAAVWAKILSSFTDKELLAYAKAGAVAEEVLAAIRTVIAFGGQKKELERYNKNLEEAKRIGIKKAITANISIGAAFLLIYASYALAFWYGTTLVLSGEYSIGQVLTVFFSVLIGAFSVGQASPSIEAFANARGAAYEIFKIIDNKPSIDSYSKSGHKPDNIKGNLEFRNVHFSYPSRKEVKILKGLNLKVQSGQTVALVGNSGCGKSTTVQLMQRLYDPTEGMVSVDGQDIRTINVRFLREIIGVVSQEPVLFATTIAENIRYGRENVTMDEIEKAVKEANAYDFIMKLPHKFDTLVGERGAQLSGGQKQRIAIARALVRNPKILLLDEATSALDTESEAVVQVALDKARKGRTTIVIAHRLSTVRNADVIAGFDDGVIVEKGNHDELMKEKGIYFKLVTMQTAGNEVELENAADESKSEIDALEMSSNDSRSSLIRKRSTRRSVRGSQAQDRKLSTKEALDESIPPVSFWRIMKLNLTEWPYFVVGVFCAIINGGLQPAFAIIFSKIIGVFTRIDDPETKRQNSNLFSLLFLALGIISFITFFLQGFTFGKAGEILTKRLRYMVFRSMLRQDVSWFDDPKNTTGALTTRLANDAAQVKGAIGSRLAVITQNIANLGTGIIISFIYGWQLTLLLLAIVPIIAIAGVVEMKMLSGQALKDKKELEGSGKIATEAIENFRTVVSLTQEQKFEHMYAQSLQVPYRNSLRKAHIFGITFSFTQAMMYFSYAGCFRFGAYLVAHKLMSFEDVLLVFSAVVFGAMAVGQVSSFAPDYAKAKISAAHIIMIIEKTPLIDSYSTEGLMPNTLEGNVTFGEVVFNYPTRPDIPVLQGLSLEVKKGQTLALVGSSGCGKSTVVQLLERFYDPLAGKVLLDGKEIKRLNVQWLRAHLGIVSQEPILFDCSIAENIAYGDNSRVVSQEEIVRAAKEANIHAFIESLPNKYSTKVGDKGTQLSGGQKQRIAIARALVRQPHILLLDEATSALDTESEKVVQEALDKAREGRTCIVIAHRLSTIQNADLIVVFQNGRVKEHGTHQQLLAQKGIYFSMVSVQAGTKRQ
compound,measurement,setting,value
"CO[C@H](C(=O)N1Cc2c(-c3ccc(C(=O)N4CCCc5ccccc54)cc3)cnn2C[C@H]1C(C)C)c1cnn(C)c1 (single isomer, unassigned) [BIO-2007817]",MDR1-MDCK avg (average of Papp AB/BA),[1],19.8 ×10⁻⁶ cm/s
same,Parkin autoubiquitination by Western blot,WT-Parkin,stimulated Parkin autoubiquitination as measured by Western blots in a concentration-dependent manner
same,Miro1 ubiquitination by Western blot,[2],able to induce the appearance of monoubiquitinated forms of Miro1
same,Ub-VS charging of WT-Parkin,"[3]; no E1, E2 or ATP",induced the appearance of slower-migrating Parkin species in a concentration-dependent manner
same,concentration above which maximal efficacy is approached in Ub-VS charging,[3]; WT-Parkin,above 20 μM
same,Ub-VS charging of W403A-Parkin,[4],further stimulated exposure of the active-site C431
same,Ub-VS charging of C431S-Parkin,[5],not responsive; also recorded: no activity
same,activation of phospho-Parkin in the absence of pUb,pParkin,can act as an agonist for activated phospho-Parkin even in the absence of pUb
same,effect on Parkin translocation rate in the presence of valspodar,[6]; HeLa cells with and without valspodar (MDR1 inhibitor),No change in Parkin translocation rate
same,effect on rate of Parkin translocation to mitochondria,"[6]; eGFP-WT-Parkin HeLa, 1 h pretreatment, then CCCP",did not significantly change the rate of translocation of Parkin; also recorded: not able to promote Parkin translocation to depolarized mitochondria in HeLa cells
same,"effect on mitophagy, MitoQC",[7],nor promote mitophagy in MitoQC SH-SY5Y cell lines
